Assay results from ChEMBL document CHEMBL1130037, “Synthesis and pharmacological properties of a close analogue of an antithrombotic pentasaccharide (SR 90107A/ORG 31540)” (J Med Chem, 1997).

Key:
Antithrombin-III = Antithrombin-III (Homo sapiens, UniProt P01008); assay: Dissociation constant for Antithrombin-III
How it was run: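 Intrinsic protein fluorescence titration at 37 °C with stirring; oligosaccharides added to Tris-HCl 0.01 M pH 7.0, 0.15 M NaCl containing 5–60 nM human AT III (purified). Complex concentrations calculated assuming 1:1 stoichiometry; KD from Scatchard analysis. Mean ± SEM, n = 3.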

[1] = biological target: Coagulation factor X (Homo sapiens) (UniProt P00742); assay: Inhibition of blood coagulation factor Xa was determined by AT III.
Coagulation factor X (Homo sapiens), sequence (P00742 41-179 limits assumed): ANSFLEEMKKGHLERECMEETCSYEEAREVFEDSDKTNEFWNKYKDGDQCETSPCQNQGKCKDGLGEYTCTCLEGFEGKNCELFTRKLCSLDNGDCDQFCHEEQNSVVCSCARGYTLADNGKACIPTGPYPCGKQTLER
Coagulation factor X (Homo sapiens), sequence (P00742 235-488 limits assumed): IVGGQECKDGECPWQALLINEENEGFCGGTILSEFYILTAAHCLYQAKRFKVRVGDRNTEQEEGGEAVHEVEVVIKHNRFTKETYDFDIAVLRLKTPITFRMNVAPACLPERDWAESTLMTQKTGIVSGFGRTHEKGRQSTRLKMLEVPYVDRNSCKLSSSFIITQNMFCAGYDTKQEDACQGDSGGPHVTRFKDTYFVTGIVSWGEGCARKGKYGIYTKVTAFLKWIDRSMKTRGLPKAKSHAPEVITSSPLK
How it was run: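 Amidolytic assay in buffer: factor Xa (7.5 nkat/mL) incubated 2 min at 37 °C with AT III (0.5 unit/mL) and oligosaccharide at various concentrations in 20 mM Tris/maleate pH 7.4, 150 mM NaCl. Residual Xa measured with S-2222 (1 mM stock); stopped after 2 min with acetic acid, A405 read. Activity versus calibrated standard; mean ± SEM, n = 3.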

[2] = Elimination half life was determined.; format: ADME
How it was run: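 Rats with jugular catheter (pentobarbitone anesthesia), recovered overnight, received 100 nmol/kg iv bolus. Citrated blood collected; plasma levels measured by anti-factor Xa activity using each compound as its own reference. Half-life from slope of terminal phase; mean ± SEM, n = 4.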

Prothrombin = Prothrombin (Homo sapiens, UniProt P00734); assay: Inhibition of Thrombin generation was determined; format: functional
How it was run: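 Thrombin generation in human defibrinated platelet-poor citrated plasma at 37 °C. Cuvette held rabbit brain thromboplastin (amount giving 90 s Quick time), S-2222 (1.6 mM stock), compound in Tris-HCl pH 7.35, and CaCl2 (0.25 M stock). Plasma addition started the reaction; A405 followed 20 min. IC50 from area under curve by four-parameter logistic fit; mean with 95% CI, n = 3.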

Rattus norvegicus = assay: In vivo antithrombotic activity was determined in rats; format: functional
How it was run: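 Stasis plus hypercoagulability venous thrombosis in male Sprague-Dawley rats (250-300 g) under pentobarbitone (30 mg/kg ip). Compounds given iv (penile vein) 5 min before human tissue factor (1 ng/kg iv over 30 s). Vena cava ligated 10 s later for 20 min; thrombus dried and weighed. ED50 = 50% thrombus weight reduction; mean with 95% CI, n = 6.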

Antithrombin-III, sequence (P01008 whole entry): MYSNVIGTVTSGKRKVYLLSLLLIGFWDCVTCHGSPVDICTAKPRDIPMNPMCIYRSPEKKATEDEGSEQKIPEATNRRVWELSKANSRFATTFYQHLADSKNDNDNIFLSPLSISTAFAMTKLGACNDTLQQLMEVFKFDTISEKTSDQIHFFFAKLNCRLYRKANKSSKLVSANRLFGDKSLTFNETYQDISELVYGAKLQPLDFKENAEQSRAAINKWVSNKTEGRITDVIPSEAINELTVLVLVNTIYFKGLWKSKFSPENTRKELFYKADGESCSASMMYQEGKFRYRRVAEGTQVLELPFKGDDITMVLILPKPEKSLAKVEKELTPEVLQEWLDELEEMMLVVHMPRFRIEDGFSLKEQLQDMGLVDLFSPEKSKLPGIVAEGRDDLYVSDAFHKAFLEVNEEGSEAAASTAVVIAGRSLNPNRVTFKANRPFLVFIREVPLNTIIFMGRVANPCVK

O=C([O-])C1O[C@@H](O[C@H]2C(O)C(NS(=O)(=O)[O-])[C@@H](O)O[C@H]2COS(=O)(=O)[O-])C(NS(=O)(=O)[O-])[C@@H](O)[C@@H]1O[C@@H]1OC(COS(=O)(=O)[O-])[C@@H](O[C@@H]2O[C@@H](C(=O)[O-])[C@@H](O[C@H]3O[C@@H](COS(=O)(=O)[O-])[C@@H](O)C(O)C3NS(=O)(=O)[O-])C(O)C2O)[C@H](OS(=O)(=O)[O-])C1OS(=O)(=O)[O-].[Na+].[Na+].[Na+].[Na+].[Na+].[Na+].[Na+].[Na+].[Na+].[Na+] (stereo not given in full) showed a Kd (Antithrombin-III) of 58 nM, an Activity [1] of 850 U/mg and a half-life [2] of 42 min. For the same compound, the IC50 (Prothrombin) was 130 nM and the ED50 (Rattus norvegicus) was 0.081 mg/kg.
